Residue numbers refer to the chain shown, from its start.
Columns and labels:
Details in all cases: stereoisomer not certain
O51F1 [1] = tested on: T1, O51F1
T1 sequence (whole entry): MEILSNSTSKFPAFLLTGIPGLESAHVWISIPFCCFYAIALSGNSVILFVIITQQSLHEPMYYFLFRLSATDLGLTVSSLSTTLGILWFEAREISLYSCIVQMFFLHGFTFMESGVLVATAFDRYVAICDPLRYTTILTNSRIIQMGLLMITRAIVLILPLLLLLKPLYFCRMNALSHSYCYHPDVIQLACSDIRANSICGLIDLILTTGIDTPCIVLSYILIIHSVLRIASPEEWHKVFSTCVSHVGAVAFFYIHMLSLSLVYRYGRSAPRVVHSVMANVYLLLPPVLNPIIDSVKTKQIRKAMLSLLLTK
Method in brief: (§1)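 Values were gathered from published papers (main text and supplementary material), with extra details requested from the original authors when needed, and checked for typos and inconsistencies. Each receptor–molecule pair is called responsive (active) if the original authors judged the measured signal statistically different from baseline, and non-responsive (inactive) otherwise. Assay methods varied by source, often transient mammalian cell-line luciferase assays. Recorded details include cell line, G-protein, co-transfected protein and tags.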

O51F1 [2] = tested on: T2, O51F1; remark: listed apart in the source
T2 sequence (whole entry): T1 sequence (whole entry) with A13T
Method in brief: as §1

O51F2 Y341S = tested on: T3, O51F2 Y341S
T3 sequence (whole entry): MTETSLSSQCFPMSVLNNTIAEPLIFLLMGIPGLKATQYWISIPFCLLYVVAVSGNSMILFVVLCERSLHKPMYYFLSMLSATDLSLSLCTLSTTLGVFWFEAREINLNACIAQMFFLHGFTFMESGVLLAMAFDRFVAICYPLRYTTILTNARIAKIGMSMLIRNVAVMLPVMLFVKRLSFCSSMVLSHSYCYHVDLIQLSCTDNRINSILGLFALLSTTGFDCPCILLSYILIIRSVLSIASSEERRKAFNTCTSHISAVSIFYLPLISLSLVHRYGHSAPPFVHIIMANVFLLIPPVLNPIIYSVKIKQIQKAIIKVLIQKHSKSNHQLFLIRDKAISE
Method in brief: as §1

O51G1 = tested on: T4, O51G1
T4 sequence (whole entry): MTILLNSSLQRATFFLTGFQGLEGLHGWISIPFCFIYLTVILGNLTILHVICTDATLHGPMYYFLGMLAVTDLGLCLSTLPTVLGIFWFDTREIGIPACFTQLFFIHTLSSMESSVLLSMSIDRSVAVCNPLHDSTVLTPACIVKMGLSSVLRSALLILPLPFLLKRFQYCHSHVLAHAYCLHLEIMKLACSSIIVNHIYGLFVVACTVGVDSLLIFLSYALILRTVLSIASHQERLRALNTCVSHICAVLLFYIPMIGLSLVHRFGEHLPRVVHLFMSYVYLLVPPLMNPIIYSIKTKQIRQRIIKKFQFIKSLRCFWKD
Method in brief: as §1

O51I1 V164L = tested on: T5, O51I1 V164L
T5 sequence (whole entry): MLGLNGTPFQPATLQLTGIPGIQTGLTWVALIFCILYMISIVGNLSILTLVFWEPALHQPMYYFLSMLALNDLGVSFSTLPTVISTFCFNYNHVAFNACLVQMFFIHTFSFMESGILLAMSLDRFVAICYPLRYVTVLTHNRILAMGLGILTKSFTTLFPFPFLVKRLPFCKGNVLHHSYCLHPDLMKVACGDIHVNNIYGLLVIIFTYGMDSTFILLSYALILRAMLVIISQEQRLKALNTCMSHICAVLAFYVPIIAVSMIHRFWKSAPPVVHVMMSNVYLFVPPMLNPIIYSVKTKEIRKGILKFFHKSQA
Method in brief: as §1

O51J1 R75H I202V = tested on: T6, O51J1 R75H I202V
T6 sequence (whole entry): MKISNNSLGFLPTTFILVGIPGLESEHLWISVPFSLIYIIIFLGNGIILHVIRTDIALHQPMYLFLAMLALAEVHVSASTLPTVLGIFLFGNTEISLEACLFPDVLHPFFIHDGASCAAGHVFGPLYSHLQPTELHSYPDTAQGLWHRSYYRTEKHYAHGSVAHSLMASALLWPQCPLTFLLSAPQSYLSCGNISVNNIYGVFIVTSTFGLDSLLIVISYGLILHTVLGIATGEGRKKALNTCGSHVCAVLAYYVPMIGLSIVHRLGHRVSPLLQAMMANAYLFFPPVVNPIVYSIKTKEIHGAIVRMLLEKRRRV
Method in brief: as §1

O51L1 = tested on: T7, O51L1
T7 sequence (whole entry): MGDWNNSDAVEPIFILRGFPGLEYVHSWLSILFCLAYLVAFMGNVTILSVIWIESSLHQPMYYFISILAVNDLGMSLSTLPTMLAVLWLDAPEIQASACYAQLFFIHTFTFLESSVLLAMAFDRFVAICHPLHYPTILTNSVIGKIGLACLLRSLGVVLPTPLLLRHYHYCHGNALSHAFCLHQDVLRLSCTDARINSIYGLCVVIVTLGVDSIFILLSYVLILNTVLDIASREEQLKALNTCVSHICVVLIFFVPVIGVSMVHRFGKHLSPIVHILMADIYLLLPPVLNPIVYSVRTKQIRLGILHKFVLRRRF
Method in brief: as §1

O51T1 = tested on: T8, O51T1
T8 sequence (whole entry): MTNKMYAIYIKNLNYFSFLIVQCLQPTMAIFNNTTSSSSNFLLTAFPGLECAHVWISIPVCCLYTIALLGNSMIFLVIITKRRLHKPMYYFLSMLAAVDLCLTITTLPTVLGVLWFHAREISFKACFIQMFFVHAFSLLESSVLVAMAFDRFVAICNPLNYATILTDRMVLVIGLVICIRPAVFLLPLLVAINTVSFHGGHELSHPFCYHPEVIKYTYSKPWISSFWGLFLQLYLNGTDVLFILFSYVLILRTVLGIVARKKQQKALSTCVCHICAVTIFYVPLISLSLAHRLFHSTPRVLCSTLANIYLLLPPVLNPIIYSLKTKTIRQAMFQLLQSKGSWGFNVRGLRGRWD
Method in brief: as §1

O51V1 L36F N51T G96W = tested on: T9, O51V1 L36F N51T G96W
T9 sequence (whole entry): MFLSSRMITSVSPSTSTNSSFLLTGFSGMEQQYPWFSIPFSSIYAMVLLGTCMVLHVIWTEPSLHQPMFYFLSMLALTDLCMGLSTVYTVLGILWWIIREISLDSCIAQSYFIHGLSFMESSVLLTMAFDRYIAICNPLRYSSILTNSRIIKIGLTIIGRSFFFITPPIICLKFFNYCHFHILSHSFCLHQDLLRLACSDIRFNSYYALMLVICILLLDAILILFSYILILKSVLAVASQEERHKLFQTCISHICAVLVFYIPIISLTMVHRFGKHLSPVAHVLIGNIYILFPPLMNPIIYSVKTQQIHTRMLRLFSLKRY
Method in brief: as §1

O52A1 = tested on: T10, O52A1
T10 sequence (whole entry): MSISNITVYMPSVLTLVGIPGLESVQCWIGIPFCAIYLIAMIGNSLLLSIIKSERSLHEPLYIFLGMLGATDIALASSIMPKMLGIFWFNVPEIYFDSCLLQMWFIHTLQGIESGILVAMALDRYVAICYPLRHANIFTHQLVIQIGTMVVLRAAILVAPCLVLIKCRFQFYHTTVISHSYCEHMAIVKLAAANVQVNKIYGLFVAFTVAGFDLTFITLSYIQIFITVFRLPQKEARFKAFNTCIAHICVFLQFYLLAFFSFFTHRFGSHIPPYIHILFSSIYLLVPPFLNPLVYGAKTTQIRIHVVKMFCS
Method in brief: as §1

O52B6 V288I = tested on: T11, O52B6 V288I
T11 sequence (whole entry): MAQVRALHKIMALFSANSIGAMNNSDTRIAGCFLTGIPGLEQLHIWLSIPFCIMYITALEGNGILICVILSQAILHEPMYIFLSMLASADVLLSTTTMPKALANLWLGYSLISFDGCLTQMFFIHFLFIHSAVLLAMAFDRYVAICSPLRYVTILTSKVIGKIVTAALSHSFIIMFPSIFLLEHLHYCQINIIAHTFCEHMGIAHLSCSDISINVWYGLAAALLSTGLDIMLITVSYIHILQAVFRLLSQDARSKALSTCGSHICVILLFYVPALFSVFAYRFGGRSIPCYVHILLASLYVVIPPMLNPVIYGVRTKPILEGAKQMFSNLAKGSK
Method in brief: as §1

O52E2 R264C = tested on: O52E2 R264C
O52E2 R264C, sequence (as listed by the source, stated change not applied): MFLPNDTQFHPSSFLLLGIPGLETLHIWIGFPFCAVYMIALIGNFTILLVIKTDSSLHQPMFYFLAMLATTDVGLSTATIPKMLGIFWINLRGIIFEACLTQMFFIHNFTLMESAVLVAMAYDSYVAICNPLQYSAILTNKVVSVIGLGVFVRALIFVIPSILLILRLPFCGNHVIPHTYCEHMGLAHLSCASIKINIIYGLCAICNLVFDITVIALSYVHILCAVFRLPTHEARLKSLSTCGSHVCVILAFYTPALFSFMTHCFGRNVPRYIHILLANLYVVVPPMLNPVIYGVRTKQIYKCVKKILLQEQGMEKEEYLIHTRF
Method in brief: as §1

O52E4 = tested on: O52E4
O52E4, sequence (as listed by the source): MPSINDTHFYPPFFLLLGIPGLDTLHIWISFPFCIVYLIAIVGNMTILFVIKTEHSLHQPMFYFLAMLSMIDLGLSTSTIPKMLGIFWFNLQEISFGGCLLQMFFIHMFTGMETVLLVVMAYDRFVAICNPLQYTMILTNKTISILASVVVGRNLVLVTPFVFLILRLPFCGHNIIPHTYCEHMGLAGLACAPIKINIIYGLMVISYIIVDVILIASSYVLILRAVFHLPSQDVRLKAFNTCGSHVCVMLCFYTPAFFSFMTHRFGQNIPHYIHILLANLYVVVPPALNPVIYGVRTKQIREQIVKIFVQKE
Method in brief: as §1

O52E5 = tested on: O52E5
O52E5, sequence (as listed by the source): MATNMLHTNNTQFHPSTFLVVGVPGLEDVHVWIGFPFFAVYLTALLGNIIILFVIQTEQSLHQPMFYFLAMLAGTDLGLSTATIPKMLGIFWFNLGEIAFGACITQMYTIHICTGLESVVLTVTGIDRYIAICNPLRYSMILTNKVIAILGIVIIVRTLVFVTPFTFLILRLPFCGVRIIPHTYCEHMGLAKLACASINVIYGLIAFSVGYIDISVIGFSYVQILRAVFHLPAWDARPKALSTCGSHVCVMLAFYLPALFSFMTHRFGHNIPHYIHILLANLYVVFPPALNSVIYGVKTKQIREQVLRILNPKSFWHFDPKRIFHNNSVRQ
Method in brief: as §1

O52E8 = tested on: O52E8
O52E8, sequence (as listed by the source): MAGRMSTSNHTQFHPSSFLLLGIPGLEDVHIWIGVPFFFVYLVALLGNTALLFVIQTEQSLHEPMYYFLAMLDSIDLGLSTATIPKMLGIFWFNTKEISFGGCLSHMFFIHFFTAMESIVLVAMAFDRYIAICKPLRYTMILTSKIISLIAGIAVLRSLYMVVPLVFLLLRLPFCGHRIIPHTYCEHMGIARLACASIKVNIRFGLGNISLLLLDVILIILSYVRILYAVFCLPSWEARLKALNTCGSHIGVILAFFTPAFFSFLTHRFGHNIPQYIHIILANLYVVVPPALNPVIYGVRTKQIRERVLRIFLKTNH
Method in brief: as §1

O52H1 A89T H130R C242R = tested on: T12, O52H1 A89T H130R C242R
T12 sequence (whole entry): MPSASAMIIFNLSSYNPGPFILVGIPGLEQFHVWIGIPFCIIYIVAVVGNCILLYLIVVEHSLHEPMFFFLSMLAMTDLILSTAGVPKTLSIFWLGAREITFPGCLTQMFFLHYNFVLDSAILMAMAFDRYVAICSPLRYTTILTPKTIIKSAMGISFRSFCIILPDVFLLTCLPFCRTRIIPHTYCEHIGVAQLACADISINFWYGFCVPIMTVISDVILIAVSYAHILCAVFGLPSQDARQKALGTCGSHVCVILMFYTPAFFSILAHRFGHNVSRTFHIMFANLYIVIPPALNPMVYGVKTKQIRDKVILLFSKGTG
Method in brief: as §1

O52H1 H130R C242R = tested on: T13, O52H1 H130R C242R
T13 sequence (whole entry): T12 sequence (whole entry) with T89A
Method in brief: as §1

O52H1 = tested on: T14, O52H1
T14 sequence (whole entry): T12 sequence (whole entry) with T89A, R130H, R242C
Method in brief: as §1

O52I2 I74L = tested on: T15, O52I2 I74L
T15 sequence (whole entry): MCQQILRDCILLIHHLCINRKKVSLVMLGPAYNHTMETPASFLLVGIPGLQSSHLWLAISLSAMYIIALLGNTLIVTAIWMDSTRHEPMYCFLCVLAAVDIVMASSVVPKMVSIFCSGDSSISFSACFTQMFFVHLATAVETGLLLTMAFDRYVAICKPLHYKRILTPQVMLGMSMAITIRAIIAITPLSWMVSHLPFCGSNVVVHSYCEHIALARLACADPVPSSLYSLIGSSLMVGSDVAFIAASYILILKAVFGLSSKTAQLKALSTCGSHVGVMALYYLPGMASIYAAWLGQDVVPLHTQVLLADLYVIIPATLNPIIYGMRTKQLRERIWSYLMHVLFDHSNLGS
Method in brief: as §1

O51J1 = tested on: O51J1
O51J1, sequence (as listed by the source): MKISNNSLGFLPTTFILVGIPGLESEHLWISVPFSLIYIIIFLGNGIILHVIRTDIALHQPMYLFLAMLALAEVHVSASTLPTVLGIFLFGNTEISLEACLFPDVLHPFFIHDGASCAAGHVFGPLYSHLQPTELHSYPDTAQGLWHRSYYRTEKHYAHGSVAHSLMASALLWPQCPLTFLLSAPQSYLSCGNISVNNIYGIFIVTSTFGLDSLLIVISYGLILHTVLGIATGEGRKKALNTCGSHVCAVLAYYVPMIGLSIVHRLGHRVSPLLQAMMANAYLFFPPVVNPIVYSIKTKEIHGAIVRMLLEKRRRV
Method in brief: as §1

Measured: odorant receptor agonist call

CCCC(S)CCOC(C)=O (stereo not drawn)
not listed: O51J1
inactive: all other assays above

CC1=NC(C)C(C)S1 (stereo not drawn)
not listed: O51J1
inactive: all other assays above

CC(=O)c1c(C)c([N+](=O)[O-])c(C(C)(C)C)c([N+](=O)[O-])c1C
inactive: O52E8 | O52H1

CCCCCC(=O)C(C)C(C)=O (stereo not drawn)
inactive: O52E8 | O52H1

CC1=C(O)C(=O)OC1C (stereo not drawn)
not listed: O51J1
inactive: all other assays above

CCCC(C)=CC(=O)O
inactive: O51J1

CCCCCC1CCCC(=O)O1 (stereo not drawn)
inactive: O52E8 | O52H1

CCC1OC(C)=C(O)C1=O (stereo not drawn)
not listed: O51J1
inactive: all other assays above

CCCCC(S)C(C)CO (stereo not drawn)
inactive: O52E8 | O52H1

CC1=C(O)C(=O)C(C)O1 (stereo not drawn)
not listed: O51J1
inactive: all other assays above

CCCCCCC=CCCC=O
not listed: O51F1 [2] | O51T1 | O52E5 | O51J1
inactive: all other assays above

CCC(S)C(C)CO (stereo not drawn)
inactive: O52E8 | O52H1

CC(CO)CS (stereo not drawn)
inactive: O52E8 | O52H1

C=C(C)C1CCC(C)C(=O)C1 (stereo not drawn)
inactive: O51F1 [1] | O51F1 [2]

CCC1OC(=O)C(O)=C1C (stereo not drawn)
not listed: O51J1
inactive: all other assays above

CC1CCCCCCCCCCCCC(=O)C1 (stereo not drawn)
inactive: O52E8 | O52H1

Cc1cnc(C)c(C)n1
not listed: O51J1
inactive: all other assays above

CCCCCC(S)C(C)CO (stereo not drawn)
inactive: O52E8 | O52H1

— the M2OR odorant receptor database
